Measured values from ChEMBL document CHEMBL5724801, “EUbOPEN Chemogenomics Library - Multiplex” (2024).
“And” between values parts separate entries of the source, which are not always exact repeats. Equal values may be shown once.

Tested on: U2OS
Experiment: Multiplex assay against U2OS
Format: toxicity, cell-based
Conditions: human
Summary of the method: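 Phenotypes for tubulin, mitochondrial mass and membrane permeability are expressed as per cents of healthy-nucleus cells. Cells were stained live at seeding with Hoechst33342, BioTracker Green Microtubule Cytoskeleton Dye, MitoTracker Red and Annexin V Alexa Fluor 680, then imaged after compound addition on a CQ1 microscope at 37°C and 5% CO2. Machine-learning gating in CellPathfinder separated Hoechst high-intensity objects from normal cells, divided normal cells by nuclear state (healthy, pyknosed, fragmented) and divided pyknosed cells into mitotic or apoptotic.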

[1] = 12 h, 1 µM, compound concentration 1 uM
[2] = 12 h, 10 µM, compound concentration 10 uM
[3] = 24 h, 1 µM, compound concentration 1 uM
[4] = 24 h, 10 µM, compound concentration 10 uM
[5] = 48 h, 1 µM, compound concentration 1 uM
[6] = 48 h, 10 µM, compound concentration 10 uM

CN(C)C(=O)Cn1cc(-c2ccc(-c3nnc4ccccn34)cc2)cn1
Population Apoptotic (%) [1]: 90%
Population Fragmented Nuclei (%) [1]: 25% and 22%
Population Healthy Nuclei (%) [1]: 66% and 68%
Population Hoechst High Intensity Objects (%) [1]: 1% and 0%
Population Membrane Permeable-Phenotype (%) [1]: 6% and 3%
Population Mitochondria Different-Phenotype (%) [1]: 1% and 6%
Population Mitotic Cells (%) [1]: 9%
Population Normal (%) [1]: 98% and 99%
Population Pyknosed Nuclei (%) [1]: 8% and 9%
Population Tubulin-Different-Phenotype (%) [1]: 3% and 4%
Total Cell Count [1]: 251 and 123
Population Apoptotic (%) [2]: 95% and 90%
Population Fragmented Nuclei (%) [2]: 26% and 11%
Population Healthy Nuclei (%) [2]: 65% and 81%
Population Hoechst High Intensity Objects (%) [2]: 1%
Population Membrane Permeable-Phenotype (%) [2]: 4%
Population Mitochondria Different-Phenotype (%) [2]: 1% and 0%
Population Mitotic Cells (%) [2]: 4% and 10%
Population Normal (%) [2]: 98%
Population Pyknosed Nuclei (%) [2]: 7%
Population Tubulin-Different-Phenotype (%) [2]: 3%
Total Cell Count [2]: 298 and 140
Population Apoptotic (%) [3]: 94% and 100%
Population Fragmented Nuclei (%) [3]: 22% and 17%
Population Healthy Nuclei (%) [3]: 71% and 74%
Population Hoechst High Intensity Objects (%) [3]: 0%
Population Membrane Permeable-Phenotype (%) [3]: 4% and 7%
Population Mitochondria Different-Phenotype (%) [3]: 2% and 7%
Population Mitotic Cells (%) [3]: 5% and 0%
Population Normal (%) [3]: 99% and 100%
Population Pyknosed Nuclei (%) [3]: 5% and 8%
Population Tubulin-Different-Phenotype (%) [3]: 1% and 4%
Total Cell Count [3]: 315 and 131
Population Apoptotic (%) [4]: 86% and 87%
Population Fragmented Nuclei (%) [4]: 22% and 10%
Population Healthy Nuclei (%) [4]: 66% and 85%
Population Hoechst High Intensity Objects (%) [4]: 2% and 1%
Population Membrane Permeable-Phenotype (%) [4]: 4% and 7%
Population Mitochondria Different-Phenotype (%) [4]: 1%
Population Mitotic Cells (%) [4]: 13% and 12%
Population Normal (%) [4]: 97% and 98%
Population Pyknosed Nuclei (%) [4]: 11% and 4%
Population Tubulin-Different-Phenotype (%) [4]: 2% and 3%
Total Cell Count [4]: 333 and 180
Population Apoptotic (%) [5]: 87% and 93%
Population Fragmented Nuclei (%) [5]: 16% and 11%
Population Healthy Nuclei (%) [5]: 75% and 67%
Population Hoechst High Intensity Objects (%) [5]: 2%
Population Membrane Permeable-Phenotype (%) [5]: 4% and 7%
Population Mitochondria Different-Phenotype (%) [5]: 2% and 3%
Population Mitotic Cells (%) [5]: 12% and 6%
Population Normal (%) [5]: 97%
Population Pyknosed Nuclei (%) [5]: 7% and 20%
Population Tubulin-Different-Phenotype (%) [5]: 1% and 3%
Total Cell Count [5]: 426 and 158
Population Apoptotic (%) [6]: 95% and 85%
Population Fragmented Nuclei (%) [6]: 21% and 8%
Population Healthy Nuclei (%) [6]: 67% and 81%
Population Hoechst High Intensity Objects (%) [6]: 3% and 2%
Population Membrane Permeable-Phenotype (%) [6]: 8% and 6%
Population Mitochondria Different-Phenotype (%) [6]: 4% and 2%
Population Mitotic Cells (%) [6]: 4% and 14%
Population Normal (%) [6]: 96% and 97%
Population Pyknosed Nuclei (%) [6]: 11% and 9%
Population Tubulin-Different-Phenotype (%) [6]: 4% and 2%
Total Cell Count [6]: 418 and 284

COC(=O)c1ccc2c(c1)NC(=O)/C2=C(\Nc1ccc(N(C)C(=O)CN2CCN(C)CC2)cc1)c1ccccc1 [NINTEDANIB]
Population Apoptotic (%) [1]: 50% and 43.75%
Population Fragmented Nuclei (%) [1]: 2.42% and 2.88%
Population Healthy Nuclei (%) [1]: 89.37% and 85.61%
Population Hoechst High Intensity Objects (%) [1]: 0%
Population Membrane Permeable-Phenotype (%) [1]: 1.62% and 4.2%
Population Mitochondria Different-Phenotype (%) [1]: 0% and 14.29%
Population Mitotic Cells (%) [1]: 50% and 56.25%
Population Normal (%) [1]: 100%
Population Pyknosed Nuclei (%) [1]: 8.21% and 11.51%
Population Tubulin-Different-Phenotype (%) [1]: 1.89% and 2.52%
Total Cell Count [1]: 414 and 139
Population Apoptotic (%) [2]: 48.33% and 44.44%
Population Fragmented Nuclei (%) [2]: 3.26% and 6.04%
Population Healthy Nuclei (%) [2]: 72.3% and 74.18%
Population Hoechst High Intensity Objects (%) [2]: 0%
Population Membrane Permeable-Phenotype (%) [2]: 21.97% and 30.37%
Population Mitotic Cells (%) [2]: 51.67% and 55.56%
Population Normal (%) [2]: 100%
Population Pyknosed Nuclei (%) [2]: 24.44% and 19.78%
Population Tubulin-Different-Phenotype (%) [2]: 64.79% and 29.63%
Total Cell Count [2]: 491 and 182
Population Apoptotic (%) [3]: 35.56% and 50%
Population Fragmented Nuclei (%) [3]: 1.16% and 2.33%
Population Healthy Nuclei (%) [3]: 90.15% and 79.07%
Population Hoechst High Intensity Objects (%) [3]: 0%
Population Membrane Permeable-Phenotype (%) [3]: 1.07% and 1.47%
Population Mitotic Cells (%) [3]: 64.44% and 50%
Population Normal (%) [3]: 100%
Population Pyknosed Nuclei (%) [3]: 8.69% and 18.6%
Population Tubulin-Different-Phenotype (%) [3]: 1.28% and 1.47%
Population Apoptotic (%) [4]: 62.5% and 65.62%
Population Fragmented Nuclei (%) [4]: 5.58% and 6.29%
Population Healthy Nuclei (%) [4]: 63.02% and 57.14%
Population Hoechst High Intensity Objects (%) [4]: 0%
Population Membrane Permeable-Phenotype (%) [4]: 6.23% and 9%
Population Mitotic Cells (%) [4]: 37.5% and 34.38%
Population Normal (%) [4]: 100%
Population Pyknosed Nuclei (%) [4]: 31.4% and 36.57%
Population Tubulin-Different-Phenotype (%) [4]: 63.93% and 46%
Total Cell Count [4]: 484 and 175
Population Apoptotic (%) [5]: 57.5% and 53.12%
Population Fragmented Nuclei (%) [5]: 1.52% and 3.23%
Population Healthy Nuclei (%) [5]: 89.14% and 83.87%
Population Hoechst High Intensity Objects (%) [5]: 0%
Population Membrane Permeable-Phenotype (%) [5]: 2.1% and 4.33%
Population Mitochondria Different-Phenotype (%) [5]: 0.26% and 9.62%
Population Mitotic Cells (%) [5]: 42.5% and 46.88%
Population Normal (%) [5]: 100%
Population Pyknosed Nuclei (%) [5]: 9.35% and 12.9%
Population Tubulin-Different-Phenotype (%) [5]: 1.57% and 3.37%
Population Apoptotic (%) [6]: 78.69% and 91.94%
Population Fragmented Nuclei (%) [6]: 1.9% and 1.52%
Population Healthy Nuclei (%) [6]: 54.63% and 51.52%
Population Hoechst High Intensity Objects (%) [6]: 0.24% and 0%
Population Membrane Permeable-Phenotype (%) [6]: 1.74% and 8.82%
Population Mitochondria Different-Phenotype (%) [6]: 29.13% and 51.47%
Population Mitotic Cells (%) [6]: 21.31% and 8.06%
Population Normal (%) [6]: 99.76% and 100%
Population Pyknosed Nuclei (%) [6]: 43.47% and 46.97%
Population Tubulin-Different-Phenotype (%) [6]: 69.57% and 76.47%

Cc1cc(NC(=O)c2cccc(NC(=O)/C=C/CN(C)C)c2)ccc1Nc1nccc(-c2cccnc2)n1
Population Apoptotic (%) [1]: 27.59% and 30.56%
Population Fragmented Nuclei (%) [1]: 1.96% and 1.23%
Population Healthy Nuclei (%) [1]: 90.93% and 76.69%
Population Hoechst High Intensity Objects (%) [1]: 0%
Population Membrane Permeable-Phenotype (%) [1]: 0.54% and 4%
Population Mitochondria Different-Phenotype (%) [1]: 0% and 11.2%
Population Mitotic Cells (%) [1]: 72.41% and 69.44%
Population Normal (%) [1]: 100%
Population Tubulin-Different-Phenotype (%) [1]: 1.35% and 1.6%
Total Cell Count [1]: 408 and 163
Population Apoptotic (%) [2]: 30.59% and 26%
Population Fragmented Nuclei (%) [2]: 2.2% and 3.08%
Population Healthy Nuclei (%) [2]: 71.07% and 58.46%
Population Hoechst High Intensity Objects (%) [2]: 0%
Population Membrane Permeable-Phenotype (%) [2]: 61.06% and 84.21%
Population Mitotic Cells (%) [2]: 69.41% and 74%
Population Normal (%) [2]: 100%
Population Pyknosed Nuclei (%) [2]: 26.73% and 38.46%
Population Tubulin-Different-Phenotype (%) [2]: 71.68% and 55.26%
Total Cell Count [2]: 318 and 130
Population Apoptotic (%) [3]: 35.71% and 38.71%
Population Fragmented Nuclei (%) [3]: 1.26% and 5.24%
Population Healthy Nuclei (%) [3]: 91.2% and 80%
Population Hoechst High Intensity Objects (%) [3]: 0%
Population Membrane Permeable-Phenotype (%) [3]: 0.79% and 4.17%
Population Mitotic Cells (%) [3]: 64.29% and 61.29%
Population Normal (%) [3]: 100%
Population Pyknosed Nuclei (%) [3]: 7.54% and 14.76%
Population Tubulin-Different-Phenotype (%) [3]: 0.79% and 1.19%
Total Cell Count [3]: 557 and 210
Population Apoptotic (%) [4]: 56.85% and 76.53%
Population Fragmented Nuclei (%) [4]: 2.51% and 3.51%
Population Hoechst High Intensity Objects (%) [4]: 0.31% and 0%
Population Membrane Permeable-Phenotype (%) [4]: 25.44% and 41.67%
Population Mitochondria Different-Phenotype (%) [4]: 21.93% and 41.67%
Population Mitotic Cells (%) [4]: 43.15% and 23.47%
Population Normal (%) [4]: 99.69% and 100%
Population Pyknosed Nuclei (%) [4]: 61.76% and 85.96%
Population Tubulin-Different-Phenotype (%) [4]: 54.39% and 58.33%
Total Cell Count [4]: 320 and 114
Population Apoptotic (%) [5]: 41.94% and 59.02%
Population Fragmented Nuclei (%) [5]: 4.41% and 6.54%
Population Healthy Nuclei (%) [5]: 86.07% and 73.53%
Population Hoechst High Intensity Objects (%) [5]: 0% and 0.33%
Population Membrane Permeable-Phenotype (%) [5]: 0.6% and 3.11%
Population Mitochondria Different-Phenotype (%) [5]: 0% and 7.56%
Population Mitotic Cells (%) [5]: 58.06% and 40.98%
Population Normal (%) [5]: 100% and 99.67%
Population Pyknosed Nuclei (%) [5]: 9.53% and 19.93%
Population Tubulin-Different-Phenotype (%) [5]: 1.67% and 0.89%
Population Apoptotic (%) [6]: 92.36% and 96.04%
Population Fragmented Nuclei (%) [6]: 3.57% and 4%
Population Healthy Nuclei (%) [6]: 7.14% and 15.2%
Population Hoechst High Intensity Objects (%) [6]: 0%
Population Mitotic Cells (%) [6]: 7.64% and 3.96%
Population Normal (%) [6]: 100%
Population Pyknosed Nuclei (%) [6]: 89.29% and 80.8%
Total Cell Count [6]: 308 and 125
